These results are taken from the RNAGym collection of RNA variant scans (doi:10.1002/anie.201605470).

The labels stand for the following.
B1: Osa-1-4 twister ribozyme (parent)
chain: CCGCCUAACACUGCCAAUGCCGGUCCCAAGCCCGGAUAAAAGUGGAGGGGGCGG

In this data set the parent is B1. In words: self-cleavage, relative activity (ratio to wild type); higher = more cleavage; co-transcriptional. The essentials: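 A DNA template for a 54-nucleotide Oryza sativa twister ribozyme was synthesised with 97 % wild-type base and 1 % of each other base at the 48 positions downstream of the cleavage site. It was transcribed in vitro for 2 h at 37 °C, allowing co-transcriptional self-cleavage, then reverse-transcribed with a template-switching oligonucleotide, PCR-amplified and deep-sequenced. Cleavage status was scored from reads with or without upstream sequence. Relative activity is fraction cleaved normalised to wild type.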
For the variant A10C C11A, the self-cleavage was 0.1.

For A10C C11U, the self-cleavage is 0.51. For A10C C11G, the self-cleavage is 0.04. As for A10G A41C, the figure is 0.39; as for A10G A41G, 0.2; as for A10G A41U, 0.76. With A10G A46U, the self-cleavage was 0.11. The result for A10G A46C reads 0.06; that for A10G A46G, 0.08; that for A10C G22A, 0.05.

Consider A10C G22C, for which the self-cleavage was 0.02. In the case of A10C G22U, the self-cleavage was found to be 0.03. A10C C14A: the self-cleavage came to 0.02. Turning to A10C C14G, the self-cleavage turned out to be 0.04.

For the variant A10C C14U, the self-cleavage came out at 0.03. In the case of A10C C52G, the self-cleavage amounted to 0.11.

With A10C C52A, the self-cleavage worked out at 0.06. As for A10C C52U, the figure is 0.11; as for A10C A40C, 0.03. As for A10C A40G, the figure is 0.04. As for A10C A40U, the figure is 0.03; as for A10G A40G, 0.34. On to A10G A40U, for which the self-cleavage turned out to be 0.27.

Regarding A10G A40C, the self-cleavage was 0.08. In the case of A10C G30C, the self-cleavage stood at 0.01. The result for A10C G30A reads 0.01; that for A10C G30U, 0.01; that for A10C G42C, 0.02. Regarding A10C G42U, the self-cleavage was 0.01.

In the case of A10C G42A, the self-cleavage worked out at 0.03.

As to A10C G47A, the self-cleavage is 0.02.

A10C G47C: the self-cleavage amounted to 0.02.

In the case of A10C G47U, the self-cleavage amounted to 0.03. The result for A10C G48C reads 0.02; that for A10C G48U, 0.02; that for A10C G48A, 0.02. The result for A10C C15U reads 0.04. A10C C15G: the self-cleavage was 0.04.

A10C C15A: the self-cleavage was 0.08.

For the variant A10G A16U, the self-cleavage was found to be 0.61. Consider A10G A16G, for which the self-cleavage was 0.89.

As to A10G A16C, the self-cleavage came to 0.27. The result for A10G A28G reads 0.15; that for A10G A28U, 0.43; that for A10G A28C, 0.63. As for A10C G45C, the figure is 0.02; as for A10C G45A, 0.02; as for A10C G45U, 0.02. As for A10C C26U, the figure is 0.03; as for A10C C26G, 0.03; as for A10C C26A, 0.03. Consider A10C G23A, for which the self-cleavage came to 0.03. Regarding A10C G23U, the self-cleavage came to 0.02. Turning to A10C G23C, the self-cleavage was 0.01.

Consider A10G, for which the self-cleavage stood at 0.91.

Take A10G A36U: the self-cleavage is 0.94. As for A10G A36C, the figure is 0.26; as for A10G A36G, 0.86; as for A10G A29G, 0.09. The result for A10G A29C reads 0.05.

Regarding A10G A29U, the self-cleavage came to 0.07.

As to A10C U43C, the self-cleavage amounted to 0.05. The result for A10C U43G reads 0.64; that for A10C U43A, 0.39. As for A10C G34U, the figure is 0.05; as for A10C G34A, 0.04; as for A10C G34C, 0.03. The result for A10C U37G reads 0.11; that for A10C U37A, 0.11.

Regarding A10C U37C, the self-cleavage worked out at 0.09. For A10C G49A, the self-cleavage was determined as 0.02. The result for A10C G49U reads 0.02; that for A10C G49C, 0.02. As for A10G C9G, the figure is 0.41.

In the case of A10G C9U, the self-cleavage is 0.77. A10G C9A: the self-cleavage is 0.57. As for A10C C33A, the figure is 0.03; as for A10C C33U, 0.04; as for A10C C33G, 0.02. With A10C C21A, the self-cleavage was determined as 0.04. Take A10C C21G: the self-cleavage came to 0.01. As for A10C C21U, the figure is 0.06; as for A10G A8G, 0.49. With A10G A8C, the self-cleavage is 0.13. In the case of A10G A8U, the self-cleavage amounted to 0.12.

Consider A10C G13U, for which the self-cleavage came out at 0.03. In the case of A10C G13A, the self-cleavage stood at 0.02.

For A10C G13C, the self-cleavage was determined as 0.02. A10C G50U: the self-cleavage turned out to be 0.04. Consider A10C G50A, for which the self-cleavage is 0.11. The result for A10C G50C reads 0.04; that for A10C C31A, 0.02; that for A10C C31G, 0.03. For A10C C31U, the self-cleavage turned out to be 0.03.

With A10C G35U, the self-cleavage amounted to 0.04. Take A10C G35A: the self-cleavage was 0.07. The result for A10C G35C reads 0.03; that for A10C G19A, 0.04. As for A10C G19C, the figure is 0.02. As for A10C G19U, the figure is 0.03.

Turning to A10C G53C, the self-cleavage was 0.02. As for A10C G53U, the figure is 0.06; as for A10C G53A, 0.11. As for A10C G54C, the self-cleavage came to 0.14. Regarding A10C G54A, the self-cleavage turned out to be 0.17. As for A10C G54U, the figure is 0.3; as for A10C A46C, 0.02; as for A10C A46G, 0.03. On to A10C A46U, for which the self-cleavage was determined as 0.02. On to A10C U24C, for which the self-cleavage turned out to be 0.04.

As for A10C U24G, the self-cleavage was determined as 0.02.

On to A10C U24A, for which the self-cleavage came out at 0.02. As for A10G A17G, the figure is 0.64. As for A10G A17U, the figure is 0.85; as for A10G A17C, 0.44. For A10C A38G, the self-cleavage was determined as 0.08. As for A10C A38U, the figure is 0.08; as for A10C A38C, 0.07; as for A10C C32U, 0.02. As for A10C C32A, the figure is 0.02; as for A10C C32G, 0.02; as for A10G A39U, 0.69.

Take A10G A39C: the self-cleavage stood at 0.61. For the variant A10G A39G, the self-cleavage came out at 0.82.

In the case of A10G C11A, the self-cleavage stood at 0.38.

As for A10G A38C, the self-cleavage was 0.91. The result for A10G A38G reads 0.88; that for A10G A38U, 0.8; that for A10C G51U, 0.04. Take A10C G51C: the self-cleavage is 0.02.

For the variant A10C G51A, the self-cleavage was 0.06. As for A10C U18C, the figure is 0.07; as for A10C U18G, 0.24.

Consider A10C U18A, for which the self-cleavage was 0.08. The result for A10C G44C reads 0.16; that for A10C G44U, 0.22. With A10C G44A, the self-cleavage turned out to be 0.06. Take A10C C9A: the self-cleavage was 0.43.

Consider A10C C9U, for which the self-cleavage came to 0.06.

On to A10C C9G, for which the self-cleavage came out at 0.07. As for A10C A29C, the figure is 0.02; as for A10C A29G, 0.03. As to A10C A29U, the self-cleavage was determined as 0.02. As to A10C C27A, the self-cleavage is 0.06.

For A10C C27G, the self-cleavage was determined as 0.02. For A10C C27U, the self-cleavage came out at 0.02. On to A10G A7C, for which the self-cleavage was found to be 0.06.

Turning to A10G A7G, the self-cleavage was 0.39. The result for A10G A7U reads 0.09; that for A10C C25U, 0.04; that for A10C C25A, 0.03. The result for A10C C25G reads 0.01; that for A10C A39U, 0.05. For the variant A10C A39C, the self-cleavage was found to be 0.05. As for A10C A39G, the figure is 0.06; as for A10C A41C, 0.05; as for A10C A41U, 0.06.

For A10C A41G, the self-cleavage stood at 0.11. The result for A10C C20G reads 0.03; that for A10C C20A, 0.08. The result for A10C C20U reads 0.08; that for A10C U12G, 0.04; that for A10C U12A, 0.03. Consider A10C U12C, for which the self-cleavage was 0.06.

As for A10C A36C, the self-cleavage worked out at 0.03. As for A10C A36U, the figure is 0.09; as for A10C A36G, 0.11.
